Laboratory results: ChEMBL document CHEMBL1153368, “Benzophenone-N-ethyl piperidine ether analogues--synthesis and efficacy as anti-inflammatory agent” (Bioorg Med Chem Lett, 2009)
Calls of active or inactive are those of the source. The rule behind the calls is not given here.

Key:
[1] = system: Mus musculus; assay: Antiinflammatory activity in Albino mouse assessed as inhibition of carrageenan-induced foot paw edema at 100 mg/kg, po administered 1 hr before carrageenan challenge measured after 2 hrs; format: functional
In short: (§1)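 Fasted mice (water free) dosed orally with suspensions in 0.5% CMC; controls received vehicle only. Right hind paw thickness measured with a dial gauge 1 h after dosing, then carrageenan-induced edema re-measured 2 h later. Effect expressed as percent inhibition of edema versus control; mean of n = 6.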

[2] = system: Mus musculus; assay: Antiinflammatory activity against carrageenan-induced inflammation in Albino mouse air ppouch model assessed as number of polymorphonuclear leukocytes infiltration at 100 mg/kg, po administered 1 hr before carrageenan challenge measured after 4 hrs by air pouch test; format: functional
In short: (§2)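 Mice housed in groups of six, food withdrawn the day before with water free. Dosing by oral gavage in 0.5% CMC, with vehicle-only controls. Air pouch made by sc injection of 1 ml air over 3 days. On day 3, 1 ml of 10 mg/ml carrageenan (heat-sterilized, held at 37 °C) injected into the pouch, 1 h after dosing. Killed 4 h later; pouch lavaged with 3 ml PBS-heparin, spun 2000 rpm 15 min 4 °C, PMNL counted by Coulter Counter; n = 6.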

[3] = system: Mus musculus; assay: Toxicity in carrageenan treated Albino mouse kidney assessed as edema at 100 mg/kg, po administered 1 hr before carrageenan challenge measured after 4 hrs by hematoxilen eosine staining; format: organism-based; design: dose 100 mg/kg, route oral; conditions: in vivo
In short: (§3)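 Mice given oral doses suspended in 0.5% CMC (vehicle controls) for the carrageenan paw edema experiment. Animals sacrificed 4 h after the paw edema experiments. Liver, stomach and kidneys removed and fixed in 10% formalin, then sections scored microscopically for kidney edema and mononuclear cell infiltration, gastritis/ulceration, and liver fatty change, acute hepatitis/spotty necrosis and cholestasis.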

[4] = system: Mus musculus; assay: Toxicity in carrageenan treated Albino mouse kidney assessed as […] mononuclear lymphocytes at 100 mg/kg, po administered 1 hr before carrageenan challenge measured after 4 hrs by hematoxilen eosine staining; format: organism-based; design: dose 100 mg/kg, route oral; conditions: in vivo; in short: as §3
[5] = system: Mus musculus; assay: Toxicity in carrageenan treated Albino mouse stomach assessed as gastric ulcer at 100 mg/kg, po administered 1 hr before carrageenan challenge measured after 4 hrs by hematoxilen eosine staining; format: organism-based; design: dose 100 mg/kg, route oral; conditions: in vivo; in short: as §3
[6] = system: Mus musculus; assay: Toxicity in carrageenan treated Albino mouse liver assessed as fatty change at 100 mg/kg, po administered 1 hr before carrageenan challenge measured after 4 hrs by hematoxilen eosine staining; format: organism-based; design: dose 100 mg/kg, route oral; conditions: in vivo; in short: as §3
[7] = system: Mus musculus; assay: Toxicity in carrageenan treated Albino mouse liver assessed as cholestasis at 100 mg/kg, po administered 1 hr before carrageenan challenge measured after 4 hrs by hematoxilen eosine staining; format: organism-based; design: dose 100 mg/kg, route oral; conditions: in vivo; in short: as §3
[8] = organism: Mus musculus; assay: animal or person; conditions: Albino, po, read-out: INH
[9] = system: Mus musculus; assay: Toxicity in carrageenan treated Albino mouse stomach assessed as gastric ulcer at 10 mg/kg, po administered 1 hr before carrageenan challenge measured after 4 hrs by hematoxilen eosine staining; format: organism-based; design: dose 10 mg/kg, route oral; conditions: in vivo; in short: as §3
[10] = system: Mus musculus; assay: Toxicity in carrageenan treated Albino mouse liver assessed as cholestasis at 10 mg/kg, po administered 1 hr before carrageenan challenge measured after 4 hrs by hematoxilen eosine staining; format: organism-based; design: dose 10 mg/kg, route oral; conditions: in vivo; in short: as §3
[11] = system: Mus musculus; assay: Antiinflammatory activity in Albino mouse assessed as inhibition of carrageenan-induced foot paw edema at 10 mg/kg, po administered 1 hr before carrageenan challenge measured after 2 hrs; format: functional; in short: as §1
[12] = system: Mus musculus; assay: Antiinflammatory activity against carrageenan-induced inflammation in Albino mouse air ppouch model assessed as number of polymorphonuclear leukocytes infiltration at 10 mg/kg, po administered 1 hr before carrageenan challenge measured after 4 hrs by air pouch test; format: functional; in short: as §2
[13] = system: Mus musculus; assay: Toxicity in carrageenan treated Albino mouse liver assessed as acute hepatitis at 100 mg/kg, po administered 1 hr before carrageenan challenge measured after 4 hrs by hematoxilen eosine staining; format: organism-based; design: dose 100 mg/kg, route oral; conditions: in vivo; in short: as §3

| Compound | inhibition in vivo at 100 mg/kg [1] [%] | Activity [2] [×10⁵ /cm'3] | Activity [3] | Activity [4] | Activity [5] | Activity [6] | Activity [7] | inhibition in vivo at 30 mg/kg [8] [%] | Activity [9] | Activity [10] | inhibition in vivo at 10 mg/kg [11] [%] | Activity [12] [×10⁵ /cm'3] | Activity [13] | inhibition [1] |
| --- | --- | --- | --- | --- | --- | --- | --- | --- | --- | --- | --- | --- | --- | --- |
| Cc1cc(C(=O)c2ccccc2C)ccc1OCCN1CCCCC1 | 35.6 | 69.51 | Non-toxic | Non-toxic | Non-toxic | – | – | – | – | – | – | – | – | – |
| CCCCC1C(=O)N(c2ccccc2)N(c2ccccc2)C1=O [PHENYLBUTAZONE] | 53.3 | 53.28 | – | – | – | – | – | – | – | – | – | – | – | – |
| Cc1cc(C(=O)c2ccc(Cl)cc2Cl)ccc1OCCN1CCCCC1 | 68.7 | 30.15 | Non-toxic | Non-toxic | Non-toxic | Non-toxic | Non-toxic | – | – | – | – | – | – | – |
| COc1ccc(C(=O)c2ccc(OCCN3CCCCC3)c(C)c2)cc1 | 51.4 | 56.26 | Non-toxic | Non-toxic | – | Non-toxic | Non-toxic | – | – | – | – | – | – | – |
| COc1ccc2cc([C@H](C)C(=O)O)ccc2c1 [NAPROXEN] | – | – | – | – | – | – | – | 66.9 | – | – | – | – | – | – |
| COc1ccc2c(c1)c(CC(=O)O)c(C)n2C(=O)c1ccc(Cl)cc1 [INDOMETHACIN] | – | – | – | – | – | – | – | – | Toxic | Non-toxic | 32.1 | 68.81 | – | – |
| Cc1cc(C(=O)c2ccccc2Br)ccc1OCCN1CCCCC1 | 51.4 | 56.25 | Non-toxic | Non-toxic | – | Non-toxic | Non-toxic | – | – | – | – | – | Non-toxic | – |
| Cc1ccc(C(=O)c2ccc(OCCN3CCCCC3)c(C)c2)cc1 | – | – | Non-toxic | Non-toxic | Non-toxic | Non-toxic | Non-toxic | – | – | – | – | – | – | inactive |
| Cc1cc(C(=O)c2cccc(Cl)c2)ccc1OCCN1CCCCC1 | 51.4 | 56.26 | Non-toxic | – | Non-toxic | – | Non-toxic | – | – | – | – | – | – | – |
| Cc1cccc(C(=O)c2ccc(OCCN3CCCCC3)c(C)c2)c1 | 15.4 | 104.76 | Non-toxic | – | – | – | Non-toxic | – | – | – | – | – | Non-toxic | – |
| Cc1cc(C(=O)c2ccc(Br)cc2)ccc1OCCN1CCCCC1 | 67.5 | 31.75 | Non-toxic | Non-toxic | Non-toxic | Non-toxic | Non-toxic | – | – | – | – | – | Non-toxic | – |
| Cc1cc(C(=O)c2ccccc2)ccc1OCCN1CCCCC1 | 22.4 | 95.25 | Non-toxic | Non-toxic | – | – | – | – | – | – | – | – | – | – |
| Cc1cc(C(=O)c2ccc(F)cc2)ccc1OCCN1CCCCC1 | 60.6 | 32.41 | Non-toxic | Non-toxic | Non-toxic | Non-toxic | Non-toxic | – | – | – | – | – | Non-toxic | – |
